Reference: ChEMBL document CHEMBL1150245, “1-Aryl-2-dimethylaminomethyl-2-propen-1-one hydrochlorides and related adducts: A quest for selective cytotoxicity for malignant cells” (Bioorg Med Chem, 2008)

System: CCRF-CEM
Assay: Cytotoxicity against human CEM cells after 72 hrs
Format: functional, cell-based
Conditions: not given
Outline: (§1)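 Human transformed T-lymphocytes exposed to a range of compound concentrations at 37 °C for 72 h. IC50 is the concentration giving 50% inhibition of cell growth.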
Molecule C=C(CN(C)C)C(=O)c1ccc(Cl)cc1 has an IC50 of 32.6 µM. CN(C)CC(CO)C(=O)c1ccc([N+](=O)[O-])cc1 (configuration not stated) gave an IC50 of 12.2 µM. Molecule CN(C)CC(CO)C(=O)c1ccccc1 (configuration not stated) has an IC50 of 1.42 µM. With C=C(CN(C)C)C(=O)c1ccc([N+](=O)[O-])cc1 the IC50 was 7.91 µM. Work on C=C(CN(C)C)C(=O)c1ccc(C)cc1 yielded an IC50 of 11.4 µM. In the case of Cc1ccc(C(=O)C(CO)CN(C)C)cc1 (configuration not stated), the IC50 is reported as 8.22 µM.

System: not listed separately
Assay: Cytotoxicity against human HPLF cells
Format: cell-based
Conditions: not given
Outline: (§2)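 CC50 is the concentration killing 50% of cells, tested up to a highest concentration of 400 μM. Each value is the average of two independent determinations.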
For C=C(CN(C)C)C(=O)c1ccc(Cl)cc1, the CC50 was 9.2 µM. Work on CN(C)CC(CO)C(=O)c1ccc([N+](=O)[O-])cc1 (configuration not stated) yielded a CC50 of 176 µM. With CN(C)CC(CO)C(=O)c1ccccc1 (configuration not stated) the CC50 was 5.2 µM. In the case of C=C(CN(C)C)C(=O)c1ccc([N+](=O)[O-])cc1, the CC50 is reported as 26 µM. In the case of C=C(CN(C)C)C(=O)c1ccc(C)cc1, the CC50 is reported as 8.1 µM. Molecule Cc1ccc(C(=O)C(CO)CN(C)C)cc1 (configuration not stated) has a CC50 of 9.8 µM.

System: HSC-4
Assay: Cytotoxicity against human HSC4 cells
Format: functional
Conditions: not given
Outline: as §2
With C=C(CN(C)C)C(=O)c1ccc(Cl)cc1 the CC50 was 6.4 µM. CN(C)CC(CO)C(=O)c1ccc([N+](=O)[O-])cc1 (configuration not stated) showed a CC50 of 99 µM. With CN(C)CC(CO)C(=O)c1ccccc1 (configuration not stated) the CC50 was 6.5 µM. With C=C(CN(C)C)C(=O)c1ccc([N+](=O)[O-])cc1 the CC50 was 19 µM. Work on C=C(CN(C)C)C(=O)c1ccc(C)cc1 yielded a CC50 of 7.6 µM. Work on Cc1ccc(C(=O)C(CO)CN(C)C)cc1 (configuration not stated) yielded a CC50 of 5.8 µM.

System: not listed separately
Assay: Cytotoxicity against human HGF cells
Format: cell-based
Conditions: not given
Outline: as §2
In the case of C=C(CN(C)C)C(=O)c1ccc(Cl)cc1, the CC50 is reported as 6.1 µM. CN(C)CC(CO)C(=O)c1ccc([N+](=O)[O-])cc1 (configuration not stated) gave a CC50 of 271 µM. CN(C)CC(CO)C(=O)c1ccccc1 (configuration not stated) gave a CC50 of 4.4 µM. Molecule C=C(CN(C)C)C(=O)c1ccc([N+](=O)[O-])cc1 has a CC50 of 19.3 µM. Work on C=C(CN(C)C)C(=O)c1ccc(C)cc1 yielded a CC50 of 6.1 µM. Molecule Cc1ccc(C(=O)C(CO)CN(C)C)cc1 (configuration not stated) has a CC50 of 4.9 µM.

System: L1210
Assay: Cytotoxicity against mouse L1210 cells after 48 hrs
Conditions: L1210, 48 h
C=C(CN(C)C)C(=O)c1ccc(Cl)cc1 gave an IC50 of 26.5 µM. CN(C)CC(CO)C(=O)c1ccc([N+](=O)[O-])cc1 (configuration not stated) showed an IC50 of 42.6 µM. For CN(C)CC(CO)C(=O)c1ccccc1 (configuration not stated), the IC50 was 1.65 µM. In the case of C=C(CN(C)C)C(=O)c1ccc([N+](=O)[O-])cc1, the IC50 is reported as 8.61 µM. With C=C(CN(C)C)C(=O)c1ccc(C)cc1 the IC50 was 11.1 µM. Molecule Cc1ccc(C(=O)C(CO)CN(C)C)cc1 (configuration not stated) has an IC50 of 6.55 µM.

System: HSC-2
Assay: Cytotoxicity against human HSC2 cells
Format: functional
Conditions: not given
Outline: as §2
C=C(CN(C)C)C(=O)c1ccc(Cl)cc1 showed a CC50 of 5.1 µM. With CN(C)CC(CO)C(=O)c1ccc([N+](=O)[O-])cc1 (configuration not stated) the CC50 was 73 µM. CN(C)CC(CO)C(=O)c1ccccc1 (configuration not stated) showed a CC50 of 5.2 µM. C=C(CN(C)C)C(=O)c1ccc([N+](=O)[O-])cc1 showed a CC50 of 8.2 µM. In the case of C=C(CN(C)C)C(=O)c1ccc(C)cc1, the CC50 is reported as 3.4 µM. Cc1ccc(C(=O)C(CO)CN(C)C)cc1 (configuration not stated) showed a CC50 of 6.3 µM.

System: K562
Assay: Cytotoxicity against human K562 cells
Format: functional, cell-based
Conditions: not given
Outline: (§3)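 Part of a human tumour cell line panel screen run by a literature procedure with compounds at 10−8–10−4 M. GI50 is the concentration giving 50% growth inhibition. Where 50% inhibition was not reached at 100 μM, 100 μM was used as the value.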
C=C(CN(C)C)C(=O)c1ccc(Cl)cc1 showed an IC50 of 3.47 µM.

System: not listed separately
Assay: Cytotoxicity against human Molt4/C8 cells after 72 hrs
Format: functional, cell-based
Conditions: MOLT-4, 72 h
Outline: as §1
Work on C=C(CN(C)C)C(=O)c1ccc(Cl)cc1 yielded an IC50 of 30.2 µM. CN(C)CC(CO)C(=O)c1ccc([N+](=O)[O-])cc1 (configuration not stated) gave an IC50 of 36.8 µM. In the case of CN(C)CC(CO)C(=O)c1ccccc1 (configuration not stated), the IC50 is reported as 5.84 µM. C=C(CN(C)C)C(=O)c1ccc([N+](=O)[O-])cc1 gave an IC50 of 8.95 µM. C=C(CN(C)C)C(=O)c1ccc(C)cc1 showed an IC50 of 35.5 µM. Cc1ccc(C(=O)C(CO)CN(C)C)cc1 (configuration not stated) showed an IC50 of 21 µM.

System: CCRF-CEM
Assay: Cytotoxicity against human CCRF-CEM cells
Format: functional, cell-based
Conditions: not given
Outline: as §3
In the case of C=C(CN(C)C)C(=O)c1ccc(Cl)cc1, the IC50 is reported as 3.31 µM.

System: SR
Assay: Cytotoxicity against human SR cells
Format: cell-based
Conditions: not given
Outline: as §3
C=C(CN(C)C)C(=O)c1ccc(Cl)cc1 gave an IC50 of 3.98 µM.

System: HL-60
Assay: Cytotoxicity against human HL60 cells
Format: functional
Conditions: not given
Outline: as §2
C=C(CN(C)C)C(=O)c1ccc(Cl)cc1 showed a CC50 of less than 3.1 µM. With CN(C)CC(CO)C(=O)c1ccc([N+](=O)[O-])cc1 (configuration not stated) the CC50 was 35 µM. In the case of CN(C)CC(CO)C(=O)c1ccccc1 (configuration not stated), the CC50 is reported as 0.41 µM. Work on C=C(CN(C)C)C(=O)c1ccc([N+](=O)[O-])cc1 yielded a CC50 of 1.6 µM. C=C(CN(C)C)C(=O)c1ccc(C)cc1 showed a CC50 of 0.45 µM. With Cc1ccc(C(=O)C(CO)CN(C)C)cc1 (configuration not stated) the CC50 was less than 3.1 µM.

System: not listed separately
Assay: Cytotoxicity against human HPC cells
Format: cell-based
Conditions: not given
Outline: as §2
In the case of C=C(CN(C)C)C(=O)c1ccc(Cl)cc1, the CC50 is reported as 6 µM. CN(C)CC(CO)C(=O)c1ccc([N+](=O)[O-])cc1 (configuration not stated) gave a CC50 of 227 µM. CN(C)CC(CO)C(=O)c1ccccc1 (configuration not stated) gave a CC50 of 5.5 µM. With C=C(CN(C)C)C(=O)c1ccc([N+](=O)[O-])cc1 the CC50 was 30 µM. With C=C(CN(C)C)C(=O)c1ccc(C)cc1 the CC50 was 6.9 µM. For Cc1ccc(C(=O)C(CO)CN(C)C)cc1 (configuration not stated), the CC50 was 5.7 µM.
